Results: ChEMBL document CHEMBL1150803, “Absence of a universal mechanism of mitochondrial toxicity by nucleoside analogs” (Antimicrob Agents Chemother, 2007)

Experiments:
[1] = Toxicity against human HepG2/C3A cells assessed as inhibition of cell proliferation at 10 to 50 uM after 6 days by SRB assay
[2] = test system: H9c2; experiment: Toxicity in rat […] cells assessed as induction of cell death at 10 to 50 uM after 4 to 14 days
[3] = Toxicity against human HepG2/C3A cells assessed as metabolic alterations at 10 to 50 uM after 4 to 14 days by SRB assay; assay type: cell-based
[4] = test system: H9c2; experiment: Toxicity against rat H9c2 cells assessed as reduction in mitochondrial DNA copy numbers at 10 uM after 12 days relative to control; parameters: scale not given: the % may be the effect or the level left; settings: h9c2, 288 h
[5] = Toxicity in human HepG2/C3A cells assessed as induction of cell death at 10 to 50 uM after 4 to 14 days; assay type: cell-based
Outline: (§1)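 LIVE/DEAD flow cytometry: harvested cells in PBS with 100 nM calcein AM and 8 μM ethidium homodimer 1, 30 min at 37°C in the dark, 488 nm excitation. After debris gating, dead cells are those high in ethidium homodimer and low in calcein, counted per 10,000 events. HepG2 were exposed 4, 10 or 14 days; H9c2 12 days. Compared with time-matched control.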

[6] = test system: H9c2; experiment: Toxicity against rat H9c2 cells assessed as metabolic alterations at 10 to 50 uM after 4 to 14 days by SRB assay; settings: h9c2, 50 µM
[7] = Toxicity against human HepG2/C3A cells assessed as reduction in mitochondrial DNA copy numbers at 10 uM after 4 to 14 days relative to control; assay type: cell-based; parameters: scale not given: the % may be the effect or the level left
Outline: (§2)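 HepG2/C3A cells were grown in MEM with pyruvate and 10% FBS. Drug in PBS was replenished every 2 days for 4, 10 or 14 days. DNA was extracted and quantified by real-time SYBR Green PCR with 0.5 μM of each primer and 2 mM MgCl2. Output is the cytochrome b/pyruvate kinase gene copy ratio (mtDNA/nDNA), compared with time-matched control. Mean of three experiments.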

[8] = test system: H9c2; experiment: Toxicity against rat H9c2 cells assessed as inhibition of cell proliferation at 10 to 50 uM after 4 to 14 days by SRB assay; settings: h9c2, 50 µM
[9] = Toxicity against human HepG2/C3A cells assessed as reduction in mitochondrial DNA copy numbers at 50 uM after 4 to 14 days relative to control; assay type: cell-based; parameters: scale not given: the % may be the effect or the level left
Outline: as §2

[10] = Toxicity against human HepG2/C3A cells assessed as elevation of lactate levels at 0.5 ug/ml after 6 days by NAD+ reduction assay; assay type: cell-based; settings: 144 h
Outline: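 Cells were exposed to 0.5 µg/ml EtBr for 6 days in 12-well plates seeded at about 2,500 cells/well, with drug in PBS replenished at medium changes. Medium was deproteinised with TCA. Lactate was measured as NADH at 340 nm after 30 min at room temperature in glycine-hydrazine buffer pH 9.2 with NAD+ and lactate dehydrogenase. Results are nmol/well normalised to SRB absorbance, from three experiments.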

[11] = Toxicity against human HepG2/C3A cells assessed as reduction in mitochondrial DNA copy numbers at 0.5 ug/ml after 10 days relative to control; assay type: cell-based; parameters: scale not given: the % may be the effect or the level left; settings: 240 h
Outline: (§3)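 DNA was extracted after 0.5 µg/ml EtBr exposure: H9c2 at 12 days (pre-kept 7 days in 1% FBS plus 10 nM retinoic acid), HepG2/C3A at 4, 10 and 14 days. SYBR real-time PCR used 0.5 µM primers and 2 mM MgCl2. Copy numbers came from purified-product standards, reported as cytochrome b/pyruvate kinase ratio versus control.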

[12] = Toxicity in human HepG2/C3A cells assessed as cell viability at 0.5 ug/ml after 10 days; assay type: cell-based
Outline: (§4)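 HepG2/C3A cells were cultured with 0.5 µg/ml EtBr for 10 or 14 days. Harvested cells were stained with 100 nM calcein AM and 8 µM ethidium homodimer 1 for 30 min at 37°C in the dark, then analysed by flow cytometry at 488-nm excitation. Dead cells (high ethidium homodimer, low calcein) were counted per 10,000 events after debris gating.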

[13] = Toxicity in human HepG2/C3A cells assessed as cell viability at 0.5 ug/ml after 14 days; assay type: cell-based
Outline: as §4

[14] = Toxicity against human HepG2/C3A cells assessed as increase in mitochondrial superoxide production at 0.5 ug/ml after 4 to 14 days by flow cytometry; assay type: cell-based
Outline: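 HepG2/C3A cells were cultured in MEM with 10% FBS with 0.5 µg/ml EtBr for 4, 10 and 14 days, with medium changed every 2 days. Attached cells were loaded with 5 µM MitoSOX Red in HBSS with Ca/Mg for 10 min at 37°C in the dark, then trypsinised. Flow cytometry used 488-nm excitation and 530/30 emission; the value is the geometric mean fluorescence of 10,000 cells.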

[15] = Toxicity against human HepG2/C3A cells assessed as inhibition of cell proliferation at 0.5 ug/ml after 6 days by SRB assay; assay type: cell-based; settings: 144 h
Outline: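 Cells were seeded at about 2,500/well in 12-well plates and cultured with 0.5 µg/ml EtBr for 6 days. They were fixed overnight in methanol with 1% acetic acid at −10°C and stained 1 h with 0.5% SRB. Bound dye was eluted with 10 mM Tris pH 10 and absorbance read at 540 nm. Three experiments were run.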

[16] = Toxicity against human HepG2/C3A cells assessed as reduction in mitochondrial DNA copy numbers at 0.5 ug/ml after 4 days relative to control; assay type: cell-based; parameters: scale not given: the % may be the effect or the level left; settings: 96 h
Outline: as §3

[17] = Toxicity against human HepG2/C3A cells assessed as reduction in mitochondrial DNA copy numbers at 0.5 ug/ml after 14 days relative to control; assay type: cell-based; parameters: scale not given: the % may be the effect or the level left; settings: 336 h
Outline: as §3

[18] = Toxicity against human […] cells assessed as reduction in mitochondrial DNA copy numbers at 0.5 ug/ml after 6 days relative to control; assay type: cell-based; parameters: scale not given: the % may be the effect or the level left; settings: hepg2/c3a, 144 h
[19] = Toxicity against human HepG2/C3A cells assessed as reduction in mitochondrial DNA copy numbers at 1 uM after 14 days relative to control; assay type: cell-based; parameters: scale not given: the % may be the effect or the level left; settings: 336 h
Outline: as §2

[20] = Toxicity against human HepG2/C3A cells assessed as reduction in mitochondrial DNA copy numbers at 5 uM after 14 days relative to control; assay type: cell-based; parameters: scale not given: the % may be the effect or the level left; settings: 336 h
Outline: as §2

[21] = Toxicity against human HepG2/C3A cells assessed as reduction in mitochondrial DNA copy numbers at 5 uM after 4 days relative to control; assay type: cell-based; parameters: scale not given: the % may be the effect or the level left; settings: 96 h
Outline: as §2

[22] = test system: H9c2; experiment: Toxicity in rat H9c2 cells assessed as effect on cell viability at 5 uM after 6 days; settings: h9c2, 144 h
[23] = Toxicity against human HepG2/C3A cells assessed as induction of cell death at 5 uM after 14 days; assay type: cell-based; settings: 336 h
Outline: as §1

[24] = Toxicity against human HepG2/C3A cells assessed as reduction in mitochondrial DNA copy numbers at 1 uM after 4 days relative to control; assay type: cell-based; parameters: scale not given: the % may be the effect or the level left; settings: 96 h
Outline: as §2

[25] = test system: H9c2; experiment: Toxicity against rat H9c2 cells assessed as reduction in mitochondrial DNA copy numbers at 1 to 5 uM after 12 days relative to control; settings: h9c2, 288 h
[26] = test system: H9c2; experiment: Toxicity in rat H9c2 cells assessed as effect on cell viability at 1 to 5 uM after 12 days; settings: h9c2, 288 h
[27] = Toxicity against human HepG2/C3A cells assessed as inhibition of cell proliferation at 50 uM after 6 days by SRB assay; assay type: cell-based; settings: 144 h
Outline: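 Cells were seeded at about 2,500 per well and exposed to drug for 6 days. They were fixed overnight at −10°C in methanol with 1% acetic acid, stained with 0.5% SRB in 1% acetic acid for 1 h at room temperature, and the dye eluted with 10 mM Tris pH 10. Result is dilution-adjusted absorbance at 540 nm, mean of three experiments.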

[28] = Toxicity against human HepG2/C3A cells assessed as elevation of lactate levels at 10 uM after 6 days by NAD+ reduction assay; assay type: cell-based; settings: 144 h
Outline: (§5)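 Cells were seeded at about 2,500 per well and exposed 6 days; H9c2 were retinoic-acid-conditioned in 1% FBS. Medium was deproteinized with ice-cold 10% TCA. Lactate was read by LDH-catalyzed NAD+ reduction in 0.2 M glycine-hydrazine pH 9.2 with 0.6 mg/ml NAD+ and 17 U/ml LDH, 30 min at room temperature, absorbance 340 nm. Result is nmol/well normalized to SRB absorbance.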

[29] = Toxicity in human HepG2/C3A cells assessed as induction of cell death at 10 uM after 4 days; assay type: cell-based; settings: 96 h
Outline: as §1

[30] = test system: H9c2; experiment: Toxicity against rat H9c2 cells assessed as increase in mitochondrial superoxide production at 50 uM by flow cytometry; settings: h9c2, 50 µM
[31] = Toxicity against human HepG2/C3A cells assessed as elevation of lactate levels at 50 uM after 6 days by NAD+ reduction assay; assay type: cell-based; settings: 144 h
Outline: as §5

[32] = Toxicity against human HepG2/C3A cells assessed as increase in mitochondrial superoxide production at 50 uM by flow cytometry; assay type: cell-based
Outline: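 Flask-grown cells were loaded with 5 μM MitoSOX Red in HBSS with Ca/Mg for 10 min at 37°C in the dark, trypsinized, and analyzed by flow cytometry (488 nm excitation, 530/30 emission). Result is the geometric mean fluorescence of 10,000 cells. HepG2 were sampled on days 4, 10 and 14; H9c2 on day 12. Compared with time-matched control.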

[33] = Toxicity against human HepG2/C3A cells assessed as effect on mitochondrial DNA copy numbers at 50 uM after 4 days; assay type: cell-based; settings: 96 h
Outline: as §2

[34] = test system: H9c2; experiment: Toxicity in rat H9c2 cells assessed as induction of cell death at 50 uM after 12 days; settings: h9c2, 288 h
[35] = Toxicity in human HepG2/C3A cells assessed as induction of cell death at 50 uM after 10 days; assay type: cell-based; settings: 240 h
Outline: as §1

[36] = test system: H9c2; experiment: Toxicity against rat H9c2 cells assessed as elevation of lactate levels at 10 uM after 6 days by NAD+ reduction assay; settings: h9c2, 144 h
[37] = Toxicity against human HepG2/C3A cells assessed as effect on mitochondrial DNA copy numbers at 50 uM after 10 days; assay type: cell-based; settings: 240 h
Outline: as §2

[38] = Toxicity in human HepG2/C3A cells assessed as induction of cell death at 50 uM after 4 days; assay type: cell-based; settings: 96 h
Outline: as §1

[39] = test system: H9c2; experiment: Toxicity against rat H9c2 cells assessed as effect on mitochondrial DNA copy numbers after 12 days; settings: h9c2, 288 h
[40] = Toxicity in human HepG2/C3A cells assessed as induction of cell death at 50 uM after 14 days; assay type: cell-based; settings: 336 h
Outline: as §1

[41] = test system: H9c2; experiment: Toxicity against rat H9c2 cells assessed as elevation of lactate levels at 50 uM after 6 days by NAD+ reduction assay; settings: h9c2, 144 h

O=c1[nH]cnc2c1ncn2[C@H]1CC[C@@H](CO)O1 [DIDANOSINE]
Activity [1]: Non-toxic
Activity [2]: Non-toxic
Activity [3]: Non-toxic
Activity [4]: 60%
Activity [5]: Non-toxic
Activity [6]: Non-toxic
Activity [7]: 80%
Activity [8]: Non-toxic
Activity [9]: 50%

CC[n+]1c(-c2ccccc2)c2cc(N)ccc2c2ccc(N)cc21.[Br-] [HOMIDIUM BROMIDE]
Activity [10]: Toxic
Activity [11]: 10%
viability at 240 h, 0.5 ug/ml [12]: > 80%
viability at 336 h, 0.5 ug/ml [13]: > 80%
Activity [14]: Toxic
Activity [15]: Toxic
Activity [16]: 16%
Activity [17]: 4%
Activity [18]: 16%

Nc1ccn([C@H]2CC[C@@H](CO)O2)c(=O)n1 [ZALCITABINE]
Activity [19]: 1%
Activity [20]: 1%
Activity [21]: 11%
Activity [22]: Non-toxic
Activity [23]: Toxic
Activity [24]: 15%
Activity [25]: Non-toxic
Activity [26]: Non-toxic
Activity [27]: Non-toxic

Cc1cn([C@H]2C[C@H](N=[N+]=[N-])[C@@H](CO)O2)c(=O)[nH]c1=O [ZIDOVUDINE]
Activity [28]: Toxic
Activity [29]: Toxic
Activity [30]: Non-toxic
Activity [31]: Toxic
Activity [32]: Toxic
Activity [33]: Toxic
Activity [34]: Non-toxic
Activity [35]: Toxic
Activity [36]: Toxic
Activity [37]: Toxic
Activity [27]: Toxic
Activity [38]: Toxic
Activity [39]: Non-toxic
Activity [40]: Toxic
Activity [41]: Toxic
